Env fusion inh: inhibitors of HIV-1 Env-driven cell-cell fusion, primary screen, HeLa-JRFL effector, CEM21 target cells, luciferase | inhibition, % at 12.3 µM | 360,000 compounds, 1.1% hits;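 active = mean replicate inhibition score of at least 50 and every replicate individually at or above 50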;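 also: 0% = plate neutral controls and 100% = maraviroc near 300 nM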
CFTR F508del cor: F508del CFTR correction, initial screen, CFBE line, single point | CFBE cells, YFP halide quenching; stimulated with forskolin plus potentiator P3; % fluorescence drop versus neutral controls | activity (quench increase), % at 7.58 µM | 350,000 compounds, 0.36% hits | AID 720511, 2013;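 active = mean added fluorescence quench of at least 8% versus neutral control, with both replicates also reaching 8%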;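 also: cells transiently co-express mutant CFTR-F508del with the halide-sensitive YFP; corrector assay measuring rescue of mutant channel to the surface after 24 h compound exposure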
FGF22 binding: binders of human FGF22 protein, primary screen, FGF22 synaptogenesis inhibitor project, biophysical, thermal shift, single point; Fibroblast growth factor 22 (Homo sapiens), Q9HCT0; recombinant FGF22 thermal shift, SYPRO orange fluorescence; percent of sucrose octasulfate shift, DMSO zero; activity (Tm shift, normalised), % at 9.99 µM; 340,000 compounds, 1.5% hits; AID 651658, 2012;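 active = mean Tm shift, scaled 0 neutral to 100 positive control, at about 1.3% or above, every replicate too, limit read from the data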
S100A4 MyoIIA: inhibitors of S100A4-myosin IIA peptide binding, primary screen, biochemical, fluorescence polarization, TAMRA-MyoIIA peptide | inhibition, % at 10.7 µM | 360,000 compounds, 0.14% hits;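 active = mean inhibition of at least 70% across replicates, with every replicate also reaching that level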
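Material: S100A4 monomer protein / Buffer or medium: 50 mM HEPES pH 7.2, 10 mM CaCl2, 100 mM KCl / Times: 5 min incubation before reading / Benchmarks: neutral control DMSO, positive control TFP / Reagent: labelled myosin peptide probe, 5 nM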
E-selectin induc: E-selectin induction in HUVECs, primary screen, imaging, HUVEC, immunofluorescence imaging, single point. P16581. normalized: neutral wells 0, TNF-alpha wells 100. activation, % at 7.58 µM. 260,000 compounds, 0.37% hits;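 active = mean E-selectin-positive cell signal at least 10% of the positive control, reached in at least 60% of replicates, without over 20% cell loss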
Target sequence (P16581 whole entry, looked up): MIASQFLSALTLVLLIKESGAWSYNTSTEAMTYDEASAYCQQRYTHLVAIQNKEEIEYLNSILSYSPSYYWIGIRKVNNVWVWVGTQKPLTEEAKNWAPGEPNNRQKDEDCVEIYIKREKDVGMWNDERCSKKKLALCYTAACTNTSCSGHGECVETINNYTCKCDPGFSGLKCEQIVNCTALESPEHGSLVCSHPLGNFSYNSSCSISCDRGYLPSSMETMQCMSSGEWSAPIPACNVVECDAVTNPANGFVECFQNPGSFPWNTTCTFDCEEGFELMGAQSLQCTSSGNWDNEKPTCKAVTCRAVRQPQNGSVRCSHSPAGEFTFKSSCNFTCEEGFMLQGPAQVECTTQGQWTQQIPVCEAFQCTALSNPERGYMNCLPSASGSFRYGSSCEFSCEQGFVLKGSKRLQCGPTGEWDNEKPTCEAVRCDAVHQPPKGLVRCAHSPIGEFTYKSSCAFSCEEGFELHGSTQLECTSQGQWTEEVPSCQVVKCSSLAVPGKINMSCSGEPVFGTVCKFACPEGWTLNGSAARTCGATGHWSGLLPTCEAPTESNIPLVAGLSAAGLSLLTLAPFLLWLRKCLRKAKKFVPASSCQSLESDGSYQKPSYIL
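material = human umbilical vein endothelial cells (HUVEC), E-selectin induction | quantity = 3,000 cells/well | medium = EGM-2 growth medium on 0.1% gelatin-coated wells | technique = immunofluorescence imaging | read-out basis = % PE-positive cells | control set = TNF-alpha positive control, DMSO neutral control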
* marks the source's active call; other numbers are inactive results; i = inactive; · = no result given; [ ] = dose if it differs, or a comment. Only some compounds are listed: those with a hit (about 2.7% of all), similar ones and a draw of the others.

SMILES | Env fusion inh | CFTR F508del cor | FGF22 binding | S100A4 MyoIIA | E-selectin induc
CSc1ccccc1C(=O)C1CCCN(Cc2cnn(-c3ccccc3)c2)C1 (configuration not stated) | -93 | 7 | 43* | -1 | ·
CN1[C@@H]2c3ccc(-c4ccncc4)c(=O)n3C[C@H]1[C@H](CO)[C@H]2C(=O)Nc1nccs1 | · | 1 | 0 | 1 | 0
Cc1cc(=O)[nH]c2c(N=Nc3ccc(O)cc3)c(N)nn12 | -4 | -2 | 0 | 3 | ·
COC(=O)c1ccc(CNC(=O)c2ccc(OC)c(S(=O)(=O)NC3CCCC3)c2)cc1 | · | 3 | 0 | 24 | 99*
COc1ccc(-c2nc(C)c(C(C)=O)n2O)cc1OC | · | · | · | 1 | ·
CCOC(=O)C1=C[C@@H](C(C)(C)C)N(S(=O)(=O)c2ccc(OC)cc2)[C@H]1c1ccccc1 | 63* | -2 | 0 | 2 | -1
NC(=O)c1sc2nccc(Nc3ccccc3)c2c1N | 93* | · | · | · | ·
COc1cccc(NC(=O)N(C)C[C@@H]2OCc3cn(nn3)CCCC(=O)N([C@@H](C)CO)C[C@@H]2C)c1 | · | -2 | · | · | 1
CO[C@@H]1CN(C)C(=O)c2ccc(NC(=O)c3cnccn3)cc2OC[C@H](C)N(C)C[C@H]1C | 3[16.7 µM] | 2 | · | · | 0
Cc1ccc(S(=O)(=O)Nc2ccc3c(c2)CC(=O)N([C@@H](C)CO)C[C@H](C)[C@H](CN(C)Cc2ccc(C(=O)O)cc2)O3)cc1 | 2[16.7 µM] | 0 | · | · | 0
CCC(=O)Nc1ccc2c(c1)C(=O)N(C)C[C@H](OC)[C@H](C)CN(Cc1cncnc1)[C@@H](C)CO2 | · | 1 | · | · | 0
CC(SCc1ccccc1)C(=O)Nc1ccc2c(c1)OCO2 (configuration not stated) | -8 | · | · | · | ·
Cc1ccc(-c2ccc3c(c2)O[C@@H](CN(C)S(C)(=O)=O)[C@H](C)CN([C@H](C)CO)S3(=O)=O)cc1 | 6[16.7 µM] | 0 | 0 | -4 | 0
CC1(C)C2CC=C(/C=N/NC(=S)NCCc3ccccc3)C1C2 (configuration not stated) | 67* | 2 | 0 | -2 | -1
CCOC(=O)CSc1nc2ccccc2c(=O)n1CC | i | · | · | · | ·
C/C(=N\NC(=O)COc1ccc(C)cc1[N+](=O)[O-])c1cccs1 | -18 | 4 | 0 | 0 | ·
Cc1ccc(S(=O)(=O)Nc2ccc3c(c2)CC(=O)N([C@@H](C)CO)C[C@@H](C)[C@@H](CN(C)CC2CCCCC2)O3)cc1 | · | 0 | 0 | 17 | 0
Cn1c(=O)c2c(nc(SCC(=O)NCc3ccc4c(c3)OCO4)n2Cc2ccc(Cl)cc2)n(C)c1=O | 106* | · | · | · | ·
COc1ccc(CN(C)C[C@@H]2Oc3c(NC(=O)c4cnccn4)cccc3C(=O)N([C@@H](C)CO)C[C@H]2C)cc1 | · | 0 | 0 | -18 | 54*
COCC(=O)Nc1ccc2c(c1)OC[C@@H](C)N(C(=O)COC)C[C@@H](C)[C@@H](OC)CN(C)C2=O | · | -2 | 0 | -21 | 0
CCOC(=O)c1c(CSc2ccc(CC)cc2)oc2ccc(O)c(CN(C)C)c12 | 56* | -1 | 0 | -9 | 0
CCOC(=O)c1c(NC(=O)CSc2nnc(CNc3ccc(Cl)cc3)o2)sc(C)c1C | 65* | · | · | · | ·
Cc1ccc2nc(NC(=O)CSc3ncnc4c3oc3ccccc34)sc2c1 | -7 | -4 | 0 | 1 | 82*
COc1ccc(OC2C(=O)N(Cc3ccc4c(c3)OCO4)C2c2cccs2)cc1 (configuration not stated) | 68* | · | 0 | 3 | ·
Cc1cccc(C)c1NS(=O)(=O)c1ccc(OCCNS(C)(=O)=O)cc1 | 21 | 0 | 43* | 1 | ·
SMILES | Env fusion inh | CFTR F508del cor | FGF22 binding | S100A4 MyoIIA | E-selectin induc
COC(=O)[C@@]1(Cc2ccccc2)[C@H]2C(=O)N(C)C(=O)[C@H]2[C@H]2CN=C(SCc3ccc(Cl)cc3)N21 | -71 | 5 | 43* | -1 | -1
CC1CCCC=CC2CC(OC(=O)CN(C)C)CC2C(O)C=CC(=O)O1 (configuration not stated) | 62* | -22 | 0 | 4 | 1
CC(=O)N(C)C[C@@H]1Oc2ncc(C#CCc3ccccc3)cc2C(=O)N([C@@H](C)CO)C[C@@H]1C | 8[16.7 µM] | 1 | 0 | -7 | -1
CCc1ccc(C(=O)COC(=O)C(CCSC)NC(=O)C23CC4CC(CC(C4)C2)C3)cc1 (configuration not stated) | -2 | 3 | 0 | 2 | ·
O=C(NC1CCCCC1)C(c1cccs1)N(C(=O)Cc1c[nH]c2ccccc12)c1ccc(F)cc1 (configuration not stated) | 87* | · | · | · | ·
O=c1oc(-c2ccccc2F)nc2scc(-c3ccccc3)c12 | 64* | -1 | 0 | 13 | ·
C[C@@H]1CN([C@@H](C)CO)C(=O)c2c(c3ccccc3n2C)-c2ccccc2CO[C@H]1CN(C)Cc1ccc2c(c1)OCO2 | · | 3 | · | 8 | 5
O=C(Nc1cccc(F)c1)N1CC(=O)N2[C@H](CO)[C@H](c3ccc(C#CCC4CCCC4)cc3)[C@H]2C1 | · | -4 | · | 3 | -1
O=C(CC1C(=O)NCCN1Cc1cccc(F)c1)NC1CCCCC1 (configuration not stated) | 91* | 1 | 0 | -7 | 0
C[C@@H]1CN([C@@H](C)CO)C(=O)c2cccc(NC(=O)C3CC3)c2O[C@@H]1CN(C)S(=O)(=O)c1cn(C)cn1 | 19[16.7 µM] | -3 | 0 | 4 | 0
CC1(C)CCN2CCC(C)(C)c3c(O)ccc1c32 | 45 | 38* | 0 | -11 | ·
Cc1ccccc1OCC(=O)Nc1ccc(S(=O)(=O)N2CCCC2)cc1 | · | 1 | 1 | 114* | ·
CS(=O)(=O)N1CCN(c2ccccc2NC(=O)C(c2ccccc2)c2ccccc2)CC1 | 71* | · | · | · | ·
C[C@@H]1CCCCO[C@@H](CN(C)Cc2ccc3c(c2)OCO3)[C@@H](C)CN([C@@H](C)CO)C(=O)c2cc(NC(=O)c3ccncc3)ccc2O1 | -9[16.7 µM] | 1 | 0 | -9 | 0
O=C(NCCN1CCOCC1)c1c(Cl)cccc1Cl | -10 | 0 | 0 | -19 | 0
O=C(N/N=C/c1cccc(C(F)(F)F)c1)c1ccc(O)cc1 | -13 | 0 | 0 | 3 | ·
CN1C(=O)c2cc(NC(=O)c3ccc(F)cc3)ccc2OC[C@@H]2O[C@H](CC(=O)N3CCOCC3)CC[C@@H]21 | 20[16.7 µM] | 2 | 0 | 0 | 0

From PubChem BioAssay
